Data taken from ChEMBL document CHEMBL1157145, “Cytotoxic activity of proflavine diureas: synthesis, antitumor, evaluation and DNA binding properties of 1',1''-(acridin-3,6-diyl)-3',3''-dialkyldiureas” (Bioorg Med Chem, 2008).
Blank lines part the entries; values can stand above or below the compound they belong to. Active and inactive are the calls of the source. The rule behind the calls is not given here.

Key:
[1] = test system: HCT-116; experiment: Cytotoxicity against human HCT116 cells after 72 hrs by MTT assay; format: functional, cell-based
[2] = test system: HeLa; experiment: Cytotoxicity against human HeLa cells after 48 hrs by MTT assay; format: functional, cell-based
[3] = test system: HCT-116; experiment: Cell cycle arrest in human HCT116 cells assessed as accumulation at G2/M phase at 27 uM after 24 hrs; format: functional
How it was run: (§1)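 Cells seeded at 8 · 10^5 per 60 mm dish, allowed to settle 24 h (37 °C, 5% CO2), then exposed to the drug for 24 or 48 h. Adherent plus floating cells (5 · 10^5) were fixed in cold 70% ethanol at −20 °C overnight, treated with RNase A (100 µg/mL) and stained with propidium iodide (20 µg/mL) in Vindelov's solution for 30 min at RT. Flow cytometry used 488 nm excitation, FL-2 at 585 ± 21 nm, and histograms were modelled for G0/G1, S and G2/M fractions.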

[4] = test system: HCT-116; experiment: Cytotoxicity against human HCT116 cells after 48 hrs by MTT assay; format: functional, cell-based; conditions: HCT-116, 48 h
[5] = test system: HCT-116; experiment: Cell cycle arrest in human HCT116 cells assessed as accumulation at S phase at 27 uM after 48 hrs; format: functional; how it was run: as §1
[6] = test system: HCT-116; experiment: Cell cycle arrest in human HCT116 cells assessed as accumulation at G2/M phase at 27 uM after 48 hrs; format: functional; how it was run: as §1
[7] = test system: HeLa; experiment: Antiproliferative activity against human HeLa cells assessed as increase of floating cells in total cell population at 64 uM after 48 hrs; format: functional
How it was run: (§2)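 Cells seeded (8 · 10^5 per 60 mm dish), allowed to settle 24 h at 37 °C, 5% CO2, then treated with a single concentration for 24 or 48 h. Adherent and floating cells counted by Coulter counter. Total cell number given as % of untreated control; floating cells as % of total cell number.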

[8] = test system: HeLa; experiment: Cytotoxicity against human HeLa cells after 72 hrs by MTT assay; format: functional, cell-based
[9] = test system: HCT-116; experiment: Antiproliferative activity against human HCT116 cells assessed as increase of floating cells in total cell population at 27 uM after 48 hrs; format: functional; how it was run: as §2
[10] = test system: HeLa; experiment: Cell cycle arrest in human HeLa cells assessed as accumulation at G0/G1 phase at 64 uM after 48 hrs; format: functional; how it was run: as §1
[11] = test system: HeLa; experiment: Antiproliferative activity against human HeLa cells assessed as decrease in total cell population at 64 uM after 24 hrs; format: functional; parameters: scale not given: the % may be the effect or the level left; how it was run: as §2
[12] = test system: HeLa; experiment: Cell cycle arrest in human HeLa cells assessed as accumulation at G0/G1 phase at 64 uM after 24 hrs; format: functional; how it was run: as §1
[13] = test system: DNA; experiment: Binding affinity to calf thymus DNA at 4 uM by fluorescence spectrophotometric titration; format: nucleic-acid assay; conditions: Bos taurus
How it was run: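 ctDNA sonicated in TE buffer, concentration taken from A260 and given in base pairs. Compound (4 µM) in 0.01 M Tris, pH 7.4, 25 °C titrated with ctDNA (0–55 µM bp) until spectra stopped changing. Excitation 424 nm, slit widths 10 nm; binding constant derived from the change in emission.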

[14] = test system: HeLa; experiment: Cell cycle arrest in human HeLa cells assessed as accumulation at G2/M phase at 64 uM after 48 hrs; format: functional; how it was run: as §1
[15] = test system: HCT-116; experiment: Antiproliferative activity against human HCT116 cells assessed as increase of floating cells in total cell population at 27 uM after 24 hrs; format: functional; how it was run: as §2
[16] = test system: HeLa; experiment: Antiproliferative activity against human HeLa cells assessed as increase of floating cells in total cell population at 64 uM after 24 hrs; format: functional; how it was run: as §2
[17] = test system: HCT-116; experiment: Cell cycle arrest in human HCT116 cells assessed as accumulation at S phase at 27 uM after 24 hrs; format: functional; how it was run: as §1
[18] = test system: HeLa; experiment: Cell cycle arrest in human HeLa cells assessed as accumulation at S phase at 64 uM after 24 hrs; format: functional; how it was run: as §1
[19] = test system: DNA; experiment: Binding affinity to calf thymus DNA at 5.5 uM by absorption titration; format: nucleic-acid assay; conditions: Bos taurus
How it was run: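 Compound (5.5 µM) in 0.01 M Tris, pH 7.4, 25 °C. UV–vis spectra recorded over ctDNA 0–35 µM bp in 5 µM steps, corrected for dilution. ctDNA concentration from A260, expressed in base pairs.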

[20] = test system: HeLa; experiment: Induction of apoptosis in human HeLa cells at 64 uM after 48 hrs; format: functional
How it was run: (§3)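 After 24 or 48 h of drug exposure, all cells were collected, combining trypsinised adherent cells with floating cells from the medium. Cells (1 × 10^6) were fixed in cold 70% ethanol overnight at −20 °C and stained with DAPI (10 µg/mL) for 30 min in the dark at RT. Under fluorescence microscopy, 300 cells per sample were scored, with condensed or fragmented nuclei counted as apoptotic.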

[21] = test system: HeLa; experiment: Induction of apoptosis in human HeLa cells at 64 uM after 24 hrs; format: functional; how it was run: as §3
[22] = test system: HCT-116; experiment: Induction of apoptosis in human HCT116 cells at 27 uM after 48 hrs; format: functional; how it was run: as §3
[23] = test system: HeLa; experiment: Cell cycle arrest in human HeLa cells assessed as accumulation at G2/M phase at 64 uM after 24 hrs; format: functional; how it was run: as §1
[24] = test system: HCT-116; experiment: Induction of apoptosis in human HCT116 cells at 27 uM after 24 hrs; format: functional; how it was run: as §3
[25] = test system: DNA; experiment: Binding affinity to calf thymus DNA at 50 uM by circular dichroism spectrophotometric titration; format: nucleic-acid assay; conditions: Bos taurus
[26] = test system: HCT-116; experiment: Cell cycle arrest in human HCT116 cells assessed as accumulation at G0/G1 phase at 27 uM after 24 hrs; format: functional
How it was run: (§4)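 Adherent plus floating cells (5 · 10^5) collected 24 or 48 h after treatment, fixed in cold 70% ethanol at −20 °C overnight, washed in PBS. RNase A (100 µg/mL) and propidium iodide (20 µg/mL) in Vindelov's solution, 30 min at RT. Flow cytometry with 488 nm excitation, emission 585 ± 21 nm; % cells per cycle phase from DNA content histograms.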

[27] = test system: HCT-116; experiment: Cell cycle arrest in human HCT116 cells assessed as accumulation at G0/G1 phase at 27 uM after 48 hrs; format: functional; how it was run: as §4
[28] = test system: HeLa; experiment: Antiproliferative activity against human HeLa cells assessed as decrease in total cell population at 64 uM after 48 hrs; format: functional; parameters: scale not given: the % may be the effect or the level left; how it was run: as §2
[29] = test system: HeLa; experiment: Cell cycle arrest in human HeLa cells assessed as accumulation at S phase at 64 uM after 48 hrs; format: functional; how it was run: as §1
[30] = test system: HCT-116; experiment: Antiproliferative activity against human HCT116 cells assessed as decrease in total cell population at 27 uM after 48 hrs; format: functional; parameters: scale not given: the % may be the effect or the level left; how it was run: as §2
[31] = test system: HCT-116; experiment: Antiproliferative activity against human HCT116 cells assessed as decrease in total cell population at 27 uM after 24 hrs; format: functional; parameters: scale not given: the % may be the effect or the level left; how it was run: as §2

SMILES: CC(C)C1=Cc2ccc3c(c2C(=O)C1=O)CCCC3(C)C [MILTIRONE]
Activity [1]: 12.39 µM

SMILES: COc1cc([C@@H]2c3cc4c(cc3[C@@H](O[C@@H]3O[C@@H]5CO[C@@H](C)O[C@H]5[C@H](O)[C@H]3O)[C@H]3COC(=O)[C@H]23)OCO4)cc(OC)c1O [ETOPOSIDE]
IC50 [2]: 2.9 µM

K [13]: 4.2 ×10⁵ /M
Activity [19]: Active
Activity [25]: Active
SMILES: CCNC(=O)Nc1ccc2cc3ccc(NC(=O)NCC)cc3nc2c1.Cl
Activity [3]: 18.5%
IC50 [4]: 27.6 µM
Activity [5]: 31.45%
Activity [6]: 14.85%
Activity [7]: 4.63%
IC50 [8]: 60 µM
Activity [9]: 5.68%
Activity [10]: 71.26%
IC50 ([1]; Homo sapiens, HCT-116, 72 h): 34.7 µM
Activity [11]: 95.15%
Activity [12]: 63.51%
Activity [14]: 9.23%
Activity [15]: 6.2%
Activity [16]: 3.58%
Activity [17]: 34.06%
Activity [18]: 23.73%
Activity [20]: 0.89%
Activity [21]: 1.33%
Activity [22]: 3.44%
Activity [23]: 12.75%
Activity [24]: 3.22%
Activity [26]: 47.44%
Activity [27]: 53.7%
Activity [28]: 93.61%
Activity [29]: 19.5%
IC50 [2]: 63.9 µM
Activity [30]: 75.37%
Activity [31]: 79.4%
